Assay [1] addresses T1, TGF-beta receptor type-1 (Rattus norvegicus) (UniProt P80204).
T1 sequence (whole entry): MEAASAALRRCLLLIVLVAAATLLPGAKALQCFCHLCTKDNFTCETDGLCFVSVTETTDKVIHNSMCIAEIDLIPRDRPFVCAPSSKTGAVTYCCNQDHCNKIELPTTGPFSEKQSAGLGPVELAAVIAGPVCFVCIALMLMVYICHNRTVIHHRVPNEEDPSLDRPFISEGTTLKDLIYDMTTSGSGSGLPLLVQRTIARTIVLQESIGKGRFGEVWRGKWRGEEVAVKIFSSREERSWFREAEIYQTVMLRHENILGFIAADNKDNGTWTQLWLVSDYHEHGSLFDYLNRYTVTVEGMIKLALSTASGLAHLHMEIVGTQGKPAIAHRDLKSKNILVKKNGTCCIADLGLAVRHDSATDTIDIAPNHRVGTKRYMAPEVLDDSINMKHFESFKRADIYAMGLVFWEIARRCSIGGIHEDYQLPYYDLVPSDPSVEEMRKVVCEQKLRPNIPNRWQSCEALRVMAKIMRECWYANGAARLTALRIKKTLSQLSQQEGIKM
Briefly: Inhibition of TGFbeta1 receptor in TGFbeta1-stimulated Sprague-Dawley rat cardiac fibroblasts assessed as reduction in Smad3 nuclear translocation at 10 uM measured after 5 mins by Western blot analysis. In short, it runs like this: (§1)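 Primary rat cardiac fibroblasts treated with 10 µM compound plus 10 ng/mL TGFβ1 for 5 min. Nuclear and cytosolic fractions separated with a kit and Smad2/Smad3 measured by Western blot.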
A general note: Immunoblotting shows a protein as a band on a membrane.

The subject of assay [2] is Rattus norvegicus. Briefly: Antifibrotic activity in abdominal aortic constriction Sprague-Dawley rat model of cardiac fibrosis assessed as diastolic left ventricular posterior wall thickness at 5 mg/kg, ip administered once daily for 4 weeks measured post-last dose by echocardiography (reference value: 2.33 +/- 0.31 mm). Type of assay: functional.
Assay [3] deals with Rattus norvegicus. Briefly: Antifibrotic activity in abdominal aortic constriction Sprague-Dawley rat model of cardiac fibrosis assessed as down regulation of collagen expression in heart at 5 mg/kg, ip administered once daily for 4 weeks measured post-last dose by Western blot analysis. Type of assay: functional, organism-based. In short, it runs like this:
(§2)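 AAC rats dosed ip daily for 4 weeks, n=8 per group. Hearts homogenized in lysis buffer with protease and phosphatase inhibitors and spun at 12,000 rpm for 30 min at 4 °C. Nuclear and cytoplasmic fractions prepared with a kit. Protein measured by BCA; 30 µg run on 10% SDS-PAGE, transferred to PVDF and immunoblotted; bands quantified by densitometry.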

The target in assay [4] is T1, TGF-beta receptor type-1 (Rattus norvegicus). The assay can be described thus: Inhibition of TGFbeta1 receptor in TGFbeta1-stimulated Sprague-Dawley rat cardiac fibroblasts assessed as reduction in collagen 1 mRNA expression at 2.5 to 10 uM measured after 12 hrs by qRT-PCR analysis. In short, it runs like this:
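Primary rat cardiac fibroblasts (3×10^5 per well) treated with compound plus 10 ng/mL TGFβ1 for 12 h. Total RNA extracted and target transcripts measured by SYBR Green qRT-PCR, normalized to GAPDH.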

For assay [5] the target is unchanged. The assay can be described thus: Inhibition of TGFbeta1 receptor in TGFbeta1-stimulated Sprague-Dawley rat cardiac fibroblasts assessed as reduction in collagen 3 expression measured after 12 hrs by Western blot analysis. In short, it runs like this: (§3)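 Primary rat cardiac fibroblasts (passages 2–4, 3×10^5 per well) treated with compound plus 10 ng/mL TGFβ1 for 12 h; tested at 2.5, 5 and 10 µM. Lysates run on 10% SDS-PAGE (30 µg protein), probed for FN, α-SMA and collagen I/III, and quantified by densitometry against GAPDH. N=3 independent experiments.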

For assay [6], the system named is Rattus norvegicus. Briefly: Antifibrotic activity in abdominal aortic constriction Sprague-Dawley rat model of cardiac fibrosis assessed as down regulation of fibronectin expression in heart at 5 mg/kg, ip administered once daily for 4 weeks measured post-last dose by Western blot analysis. It is filed as functional, organism-based. In short, it runs like this:
as §2

Assay [7] has as its system Rattus norvegicus. Briefly: Antifibrotic activity in abdominal aortic constriction Sprague-Dawley rat model of cardiac fibrosis assessed as decrease in heart collagen level at 5 mg/kg, ip administered once daily for 4 weeks measured post-last dose by Masson's trichrome staining-based histological analysis relative to control. Type of assay: functional. More on the design: scale not given: the % may be the effect or the level left. In short, it runs like this:
(§4)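 Male SD rats (200–250 g) with abdominal aortic constriction (suture tied over a 21-G probe above the renal arteries), under pentobarbital 30 mg/kg ip. Dosed ip daily for 4 weeks. Vehicle was saline with 0.5% DMSO and 5% Kolliphor HS 15. Groups: sham, AAC, AAC+nifedipine 10 mg/kg, n=8 each. Formalin-fixed paraffin sections 4 µm thick; FN and α-SMA by immunohistochemistry, collagen by Masson's trichrome; stained area measured.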

The target in assay [8] is T1, TGF-beta receptor type-1 (Rattus norvegicus). The assay can be described thus: Inhibition of TGFbeta1 receptor in TGFbeta1-stimulated Sprague-Dawley rat cardiac fibroblasts assessed as reduction in collagen 1 expression measured after 12 hrs by Western blot analysis. In short, it runs like this:
as §3

Assay [9] has the same target. Briefly: Inhibition of TGFbeta1 receptor in TGFbeta1-stimulated Sprague-Dawley rat cardiac fibroblasts assessed as reduction in Smad3 phosphorylation at 10 uM measured after 5 to 30 mins by Western blot analysis.
The subject of assay [10] is Rattus norvegicus. The assay can be described thus: Antifibrotic activity in abdominal aortic constriction Sprague-Dawley rat model of cardiac fibrosis assessed as fractional shortening at 5 mg/kg, ip administered once daily for 4 weeks measured post-last dose by echocardiography (reference value: 48.17 +/- 4.69%). It is filed as functional.
The subject of assay [11] is Rattus norvegicus. The assay can be described thus: Antifibrotic activity in abdominal aortic constriction Sprague-Dawley rat model of cardiac fibrosis assessed as diastolic left ventricular anterior wall thickness at 5 mg/kg, ip administered once daily for 4 weeks measured post-last dose by echocardiography (reference value: 2.48 +/- 0.42 mm). It is filed as functional.

The target in assay [12] is T1, TGF-beta receptor type-1 (Rattus norvegicus). Briefly: Inhibition of TGFbeta1 receptor in TGFbeta1-stimulated Sprague-Dawley rat cardiac fibroblasts assessed as reduction in Smad2 phosphorylation at 10 uM measured after 5 to 30 mins by Western blot analysis.
Assay [13] shares this target. The assay can be described thus: Inhibition of TGFbeta1 receptor in TGFbeta1-stimulated Sprague-Dawley rat cardiac fibroblasts assessed as reduction in Smad2 nuclear translocation at 10 uM measured after 5 mins by DAPI staining-based laser confocal microscopic analysis. In short, it runs like this: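 Primary rat cardiac fibroblasts treated with 10 µM compound plus 10 ng/mL TGFβ1 for 5 min. Fixed in 4% PFA, permeabilized with 0.1% Triton X-100, blocked with goat serum. Stained with anti-Smad2 or anti-Smad3 overnight at 4 °C, then Alexa 594 secondary and DAPI nuclear stain. Imaged by confocal microscopy.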

In assay [14] the target is TGF-beta receptor type-2 (Homo sapiens) (UniProt P37173). The assay can be described thus: Inhibition of recombinant human N-terminal GST-tagged TGFbeta2 receptor (190 to end residues) expressed in baculovirus infected Sf9 insect cells up to 100 uM using MBP as substrate measured after 2 hrs by ADP-Glo assay. In short, it runs like this:
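Recombinant human TβRII produced in Sf9 cells. Compound serially diluted from DMSO and incubated with enzyme, 50 µM ATP and 0.1 g/L MBP for 2 h at room temperature. Kinase activity read as ADP generated.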
(In general: ADP-Glo first removes unused ATP, then detects ADP through luciferase.)

Assay [15] relates to Rattus norvegicus. The assay can be described thus: Antifibrotic activity in abdominal aortic constriction Sprague-Dawley rat model of cardiac fibrosis assessed as down regulation of alpha-SMA expression in heart at 5 mg/kg, ip administered once daily for 4 weeks measured post-last dose by Western blot analysis. It is filed as functional, organism-based. In short, it runs like this:
as §2

Assay [16] relates to Rattus norvegicus. Briefly: Antifibrotic activity in abdominal aortic constriction Sprague-Dawley rat model of cardiac fibrosis assessed as decrease in heart alpha-SMA level at 5 mg/kg, ip administered once daily for 4 weeks measured post-last dose by immunohistochemical analysis relative to control. Type of assay: functional. The arrangement: scale not given: the % may be the effect or the level left. In short, it runs like this:
as §4

The target in assay [17] is T1, TGF-beta receptor type-1 (Rattus norvegicus). Briefly: Inhibition of TGFbeta1 receptor in TGFbeta1-stimulated Sprague-Dawley rat cardiac fibroblasts assessed as reduction in Smad2 nuclear translocation at 10 uM measured after 5 mins by Western blot analysis. In short, it runs like this:
as §1

The source made the active and inactive calls. The rule behind the calls is not given here.

Chain of TGF-beta receptor type-2 (Homo sapiens) (P37173 whole entry): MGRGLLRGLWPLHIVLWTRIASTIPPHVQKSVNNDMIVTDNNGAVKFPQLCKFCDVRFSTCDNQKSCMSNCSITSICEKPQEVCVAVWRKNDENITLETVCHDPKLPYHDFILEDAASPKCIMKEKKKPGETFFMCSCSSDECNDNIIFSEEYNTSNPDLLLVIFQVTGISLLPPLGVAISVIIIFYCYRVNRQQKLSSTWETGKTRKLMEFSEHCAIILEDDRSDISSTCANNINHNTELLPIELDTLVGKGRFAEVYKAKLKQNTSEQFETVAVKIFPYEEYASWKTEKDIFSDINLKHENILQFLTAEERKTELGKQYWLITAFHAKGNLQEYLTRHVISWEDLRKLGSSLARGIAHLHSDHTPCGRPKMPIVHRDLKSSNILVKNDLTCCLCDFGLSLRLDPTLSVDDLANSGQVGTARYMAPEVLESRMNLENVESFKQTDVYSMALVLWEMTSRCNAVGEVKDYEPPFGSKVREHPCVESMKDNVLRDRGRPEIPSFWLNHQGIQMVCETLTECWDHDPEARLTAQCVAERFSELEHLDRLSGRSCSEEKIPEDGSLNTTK

As to `C=C(C)[C@@H]1C/C=C(\C)C(=O)CCC2=C[C@@H]1OC2=O`, the inhibition entry in assay [1], in assay [4], in assay [9], in assay [12], in [13] and in assay [17] was “Active” throughout. For the same compound, the Activity in assay [2] is 2 mm; in assay [7], 65.6%; in [10] it was 42.54%; in assay [11], 2.11 mm; in assay [16] it was 88.8%. For the same compound, the outcome in assay [3], in assay [6] and in assay [15] was Active. In addition, the inhibition entry in assay [5] and in assay [8] was “Dose-dependent effect” in each case. Moreover, the inhibition result in [14] was “inactive”.

(Values after ChEMBL document CHEMBL4373718, “Germacrane Sesquiterpenoids as a New Type of Anticardiac Fibrosis Agent Targeting Transforming Growth Factor β Type I Receptor” (J Med Chem, 2019).)
